Test results reported in ChEMBL document CHEMBL1154279, “Cytotoxic compounds from the stems of Cinnamomum tenuifolium” (J Nat Prod, 2009).
Calls of active or inactive are those of the source. The rule behind the calls is not given here.

What was measured:
[1] = tested on: DU-145; experiment: Cell cycle arrest in human DU145 cells assessed as accumulation of cells at S phase at 1 uM after 72 hrs using propidium iodide stain by flow cytometry; type: functional
Procedure, shortened: (§1)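 DU145 cells treated with 1, 5, 10 or 100 µM for 24 or 72 h; vehicle 1% DMSO in water. Adherent and floating cells pooled, fixed in PBS-MeOH (1:2) at 4 °C for at least 18 h, then stained 30 min at room temperature in the dark with propidium iodide 50 µg/mL plus RNase A 50 µg/mL. Flow cytometry, excitation 488 nm, emission above 580 nm, doublets gated out. Sub-G1 region taken as DNA damage; at least three runs.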

[2] = tested on: DU-145; experiment: Cell cycle arrest in human DU145 cells assessed as accumulation of cells at G1 phase at 1 uM after 72 hrs using propidium iodide stain by flow cytometry; type: functional; procedure, shortened: as §1
[3] = tested on: DU-145; experiment: Cell cycle arrest in human DU145 cells assessed as accumulation of cells at sub-G1 phase at 1 uM after 72 hrs using propidium iodide stain by flow cytometry; type: functional; procedure, shortened: as §1
[4] = tested on: DU-145; experiment: Induction of apoptosis in human DU145 cells assessed as formation of granulation of nucleus after 24 hrs by Hoechst 33342 stainig; type: functional, cell-based
Procedure, shortened: (§2)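 DU145 cells exposed to 1 and 100 µM for 24 h, vehicle 1% DMSO. Fixed in 3.7% paraformaldehyde, stained with Hoechst 33342 (5 µg/mL) at 37 °C for 1 h and examined by fluorescence microscopy. Cells with reduced nuclear size, chromatin condensation or nuclear fragmentation scored as apoptotic.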

[5] = tested on: DU-145; experiment: Cytotoxicity against human DU145 cells after 72 hrs by XTT assay; type: functional, cell-based; settings: DU-145, 24 h, in the assay text read “after 24 hrs” for “after 72 hrs”
[6] = tested on: LNCaP; experiment: Cytotoxicity against human LNCAP cells after 72 hrs by XTT assay; type: functional, cell-based; settings: 24 h, in the assay text read “after 24 hrs” for “after 72 hrs”
Procedure, shortened: (§3)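 Prostate cancer cells in RPMI-1640 with 10% FBS, 37 °C, 5% CO2, grown to 70–80% confluence and treated at 0.1–100 µM for 24, 48 and 72 h. XTT labeling for 4 h at 37 °C, absorbance 450 nm (reference 650 nm) against control wells. IC50 derived from the mean of eight wells; taxol and cisplatin served as positive controls.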

[7] = tested on: DU-145; experiment: Reduction of mitochondrial membrane potential in human DU145 cells using rhodamine 123 staining by spectrophotofluorimeter; type: functional, cell-based
Procedure, shortened: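 DU145 cells incubated 6, 12, 18 or 24 h with or without 10 and 100 µM, then given 10 µM rhodamine 123 in serum-free medium for 15 min at 37 °C. Collected cells read within 15 min by spectrofluorimeter (ex 495, em 520 nm); three experiments.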

[8] = tested on: DU-145; experiment: Increase in the ratio of cytochrome C concentration from cytosol to mitochondria in human DU145 cells at 100 uM after 24 hrs by ELISA; type: functional, cell-based
Procedure, shortened: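 DU145 cells given 100 µM or DMSO vehicle for 6–24 h at 37 °C. Cytosolic fraction released with digitonin buffer on ice for 5 min; mitochondrial fraction taken by Triton/deoxycholate/SDS lysis and a 10000g spin. Cytochrome c in each fraction measured by ELISA and expressed as a cytosol/mitochondria ratio; three experiments, ANOVA with Dunnett's test.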

[9] = tested on: DU-145; experiment: Induction of apoptosis in human DU145 cells assessed as caspase3 activation at 10 uM by ELISA; type: functional, cell-based
Procedure, shortened: (§4)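 DU145 cells treated with 10 µM for 1, 3, 6, 12 and 24 h and lysed. Lysate (60 µg) incubated with Ac-DEVD-pNA or Ac-LEHD-pNA in PIPES buffer pH 7.2 at 37 °C for 1 h in the dark. pNA release read at 405 nm and expressed as percent change against untreated control.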

[10] = tested on: DU-145; experiment: Induction of apoptosis in human DU145 cells assessed as caspase9 activation after 24 hrs by ELISA; type: functional, cell-based; settings: TDE = time-dependent effect; procedure, shortened: as §4
[11] = tested on: DU-145; experiment: Antiproliferative activity in human DU145 cells at 10 uM after 24 hrs by XTT assay in the presence of Ac-DEVD-CMK; type: functional, cell-based
Procedure, shortened: (§5)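 DU145 cells pretreated 60 min with 50 µM Ac-DEVD-CMK or 50 µM Ac-LEHD-CMK, then exposed to 10 µM compound for 24 h (vehicle 1% DMSO in water). Proliferation read by XTT: labeling mixture added for 4 h at 37 °C, OD 450 nm (reference 650 nm) versus control wells; mean ± SE of three experiments.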

[12] = tested on: DU-145; experiment: Antiproliferative activity in human DU145 cells at 10 uM after 24 hrs by XTT assay in the presence of Ac-LEHD-CMK; type: functional, cell-based; procedure, shortened: as §5
[13] = tested on: DU-145; experiment: Induction of apoptosis in human DU145 cells assessed as PARP activation at 100 uM by ELISA; type: functional, cell-based
[14] = tested on: DU-145; experiment: Increase of intracellular hydrogen peroxide and or peroxide in human DU145 cells at 50 uM after 24 hrs by DCFH-DA assay relative to control; type: functional
Procedure, shortened: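 DU145 cells (1 × 10^4 per well) treated with 1, 10 or 50 µM for 6–24 h, then loaded with 10 µM DCFH-DA in serum-free medium for 30 min at 37 °C in the dark. DCF fluorescence read by spectrofluorimeter (ex 495, em 530 nm) within 15 min; five experiments.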

[15] = tested on: DU-145; experiment: Induction of apoptosis in human DU145 cells assessed as increase in intracellular ROS level at 10 uM by DCHF-DA assay; type: functional, cell-based
[16] = tested on: DU-145; experiment: Cell cycle arrest in human DU145 cells assessed as accumulation of cells at sub-G1 phase after 24 hrs using propidium iodide stain by flow cytometry; type: functional, cell-based; procedure, shortened: as §1
[17] = tested on: DU-145; experiment: Induction of apoptosis in human DU145 cells assessed as caspase9 activation by ELISA; type: functional, cell-based; settings: TDE = time-dependent effect; procedure, shortened: as §4
[18] = tested on: DU-145; experiment: Induction of apoptosis in human DU145 cells assessed as change in cellular morphology after 24 hrs by Hoechst 33342 stainig; type: functional, cell-based; procedure, shortened: as §2
[19] = tested on: DU-145; experiment: Cytotoxicity against human DU145 cells at 100 uM after 72 hrs by XTT assay; type: functional, cell-based; procedure, shortened: as §3
[20] = tested on: DU-145; experiment: Cytotoxicity against human DU145 cells at 100 uM after 72 hrs by Trypan blue dye exclusion test; type: functional, cell-based
Procedure, shortened: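 DU145 cells (1 × 10^5 per 60 mm dish) treated the following day with 1–100 µM for 24, 48 and 72 h. Cells harvested, washed twice with PBS and stained with trypan blue; unstained viable cells counted by microscope with a hemocytometer. Mean ± SE.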

[21] = tested on: DU-145; experiment: Cell cycle arrest in human DU145 cells assessed as accumulation of cells at sub-G1 phase at 1 uM after 24 hrs using propidium iodide stain by flow cytometry; type: functional; procedure, shortened: as §1
[22] = tested on: DU-145; experiment: Cell cycle arrest in human DU145 cells assessed as accumulation of cells at G1 phase at 1 uM after 24 hrs using propidium iodide stain by flow cytometry; type: functional; procedure, shortened: as §1
[23] = tested on: DU-145; experiment: Cell cycle arrest in human DU145 cells assessed as accumulation of cells at S phase at 1 uM after 24 hrs using propidium iodide stain by flow cytometry; type: functional; procedure, shortened: as §1

## CCCCCCCCCCCCCCCCCCCCCCCC/C=C(/C(=O)OC)[C@@H](O)C(C)=O [SECOTENUIFOLIDE A]
[1]
  Activity: 2.88%
[2]
  Activity: 53.11%
[3]
  Activity: 9.75%
[4]
  Activity: Active
[5]
  EC50: < 7 µM
  IC50: 5.2 µM
[6]
  EC50: < 7 µM
  IC50: 6.76 µM
[7]
  Activity: Active
[8]
  Activity: Active
[9]
  Activity: Active
[10]
  Activity: tde
[11]
  Activity: inactive
[12]
  Activity: inactive
[13]
  Activity: Active
[14]
  fold change (FC): 2.5
[15]
  Activity: Active
[16]
  Activity: Dose-dependent effect
[17]
  Activity: tde
[18]
  Activity: Active
[19]
  Activity: Active
[20]
  Activity: Active
[21]
  Activity: 6.56%
[22]
  Activity: 44.45%
[23]
  Activity: 3.31%
